# Hits are enriched below; roughly 9.2% of the tested compounds scored in any of these assays.
# HCT116 PTEN-null = growth suppression of PTEN-null HCT116, primary screen, cell-based, CellTiter-Glo; HCT116 PTEN-null viability, 60 h; hits give low values; viability, % at 10 µM; AID 827, 2007; hit rate 1.2% among 140,000;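 active = viability at or below a set limit, 4 SD under the median of all tested compounds, cut at about 3.7% in these data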;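 note: PTEN knockout HCT116 line with beta catenin targeted HCT116 as companion control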
# Dynein cargo inh = inhibitors of GR-EGFP nuclear translocation, primary screen, dynein cargo transport inhibitor project, imaging, high-content, 3617.4 mouse cells | test concentration mostly 20 µM; stimulated with dexamethasone, 1 µM; hits give low values | z-score, hits read low | hit rate 0.47% among 220,000 | AID 1381, 2008;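 active = plate z-score of nuclear minus cytoplasmic receptor signal below a set negative limit, without overly bright fluorescence or cell loss, cut at about -3.5 in these data, passing the limit was not always enough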;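 note: z-score of nuclear minus cytoplasmic ring GR-EGFP intensity difference per well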
#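 Also added – dexamethasone, 1.0 µM final · Buffer or medium – tet-free, stripped-serum medium · Schedule – induction 48 h, compound 1 h, agonist 30 min · Detection – formaldehyde fixation, Hoechst nuclear stain, 10x automated fluorescence imaging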
# HCT116 bCat-KO = primary screen for growth suppressors in beta-catenin knockout HCT116 cells (colon tumor, human) | HCT116 beta-catenin knockout viability, CellTiter-Glo, 60 h; hits give low values | viability, % at 10 µM | hit rate 1.5% among 140,000;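 active = viability at or under a set limit, the compound median less 4 SD, cut at about 6% in these data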
# Lmaj promast = Leishmania major promastigote growth inhibition, primary screen. Leishmania major promastigotes, resazurin fluorescence viability. inhibition, % at 10 µM. hit rate 9% among 200,000; in the data active = inhibition above about 50%;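 note: promastigotes grown with compound for 44 hours at 28 °C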
# Autophagy HCS = autophagy modulators in MEF cells, primary screen, imaging, high-content, MEF GFP-LC3; MEF GFP-LC3 puncta imaging; test concentration mostly 10 µM; calls only at 10 µM (by protocol); hit rate 0.98% among 190,000; AID 463193, 2010;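 active = percentage of spot-positive cells more than 3 SD above its plate mean, without a fluorescence outlier flag or 80% toxicity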
# A number is an active result; – = inactive; · = no result shown; + = active, no number.
SMILES,HCT116 PTEN-null,Dynein cargo inh,HCT116 bCat-KO,Lmaj promast,Autophagy HCS
Cc1ccccc1S(=O)(=O)Cc1ccc(C(=O)O)o1,–,–,–,–,–
COc1ccc(N=c2scc(C)n2CCCN2CCCC2=O)cc1,·,–,·,–,–
O=C(NN=C1C2CC3CC(C2)CC1C3)c1ccncc1,–,–,–,–,–
COc1ccc(C(C(=O)NC2CCCC2)N(Cc2ccccc2)C(=O)c2nsc(Cl)c2Cl)cc1 (centres undefined),–,·,–,–,–
Cc1[nH]n2c(=O)c3c(nc2c1-c1ccccc1)CCC3,–,–,–,–,–
O=C1CCCCC/C1=N/Nc1ccc(OCc2ccccc2)cc1,·,–,·,·,·
COc1ccc(Cn2c(C)ccc2C)cc1,–,–,–,–,–
COc1ccccc1N(C)S(=O)(=O)c1ccc(C(=O)Nc2nc(C)cs2)cc1,·,–,·,98.6,–
COC(=O)C1=CN(C2CC2)C=C(C(=O)OC)C1c1ccc(C(=O)OC)cc1,–,–,–,–,–
COC(=O)COn1c(SCC(=O)OC)nc2ccccc2c1=O,–,–,–,–,–
O/N=C(/CCc1ccccc1)c1ccc2c(c1)OCCO2,·,–,·,–,–
CC1(C)CC2(CC(C)(C)NC(=O)N2)NC(=O)N1,–,–,–,–,–
COc1cccc(C(=O)N2CCN(C3CCN(Cc4ccccc4)CC3)CC2)c1,–,–,–,89.8,–
Oc1ccc(Cl)cc1C=Nc1ccc2c3c(cccc13)CC2,–,–,–,84.3,–
COC(=O)c1cc(CNC(=O)c2cccc(Cl)c2Cl)ccc1OC,–,–,–,53,–
CC(=O)Nc1ccc(C2=NN(C)C(=NCc3ccccc3)SC2)cc1,·,–,·,67,–
COc1ccc2c(c1)-c1c(ssc1=S)C(C)(C)N2S(=O)(=O)c1ccc(C)cc1,–,–,–,92,–
COc1ccc(C(=O)N[C@H](C(=O)OCc2cc(=O)oc3cc(C)ccc23)C(C)C)cc1,–,–,–,–,–
CCN(CC)c1ccc(C(=O)N/N=C/c2ccccc2OC(F)F)cc1,·,–,·,–,–
COc1cc(C(C(=O)NC2CCCC2)N(C(=O)Cc2cccs2)C2CC2)cc(OC)c1OC (centres undefined),·,–,·,–,–
CCn1nnnc1NCc1ccc(OCc2ccc(F)cc2Cl)c(OC)c1,·,–,·,–,–
O=C1S/C(=C/c2ccccc2)C(=O)N1CC(O)Cn1c2ccccc2c2ccccc21 (centres undefined),–,–,–,–,–
COc1ccccc1C1c2c(C)nn(-c3ccccc3)c2NC(=O)C1NC(=O)c1ccccc1 (centres undefined),–,–,–,75,–
COC(=O)c1cn(NC(=O)C2CCCO2)c(=O)c2ccccc12 (centres undefined),–,–,–,–,+
CC1CC(C)CN(CC(O)COCCOc2ccc(Br)cc2)C1 (centres undefined),–,–,–,92,–
SMILES,HCT116 PTEN-null,Dynein cargo inh,HCT116 bCat-KO,Lmaj promast,Autophagy HCS
CC1CCN(CCCNC(=O)c2cc3c(=O)n(C)c4ccccc4c3n2C)CC1,–,–,–,62.6,–
CNc1ncc(C(=O)c2ccc(-c3ccccc3)cc2)s1,·,–,·,·,·
C=CCNC(=O)c1c(Cl)cnn1-c1ccc(C)cc1,·,–,·,–,–
Cc1cc(N2CCC(C)CC2)nc(NCc2ccccc2)n1,–,–,2.8,86,–
COC(=O)Oc1ccc(/C=C/C(=O)OC(C)C)cc1OC(=O)OC,–,–,–,80,–
CN(C(=O)CSc1nc(-c2ccccc2)cn1N)C(c1ccccc1)c1ccccc1,–,–,–,100,–
O=C(Nc1cccc(F)c1)NC1CCCCC1,–,–,–,–,–
CC(C)C(=O)Nc1cccc(C(=O)Nc2nnc(C(C)C)s2)c1,–,–,–,53,–
O=C(CSc1nnc(-c2ccncc2)n1-c1ccccc1)Nc1ccc(C(=O)O)cc1,·,–,·,–,–
CS(=O)(=O)N1CCc2cc(-c3csc(NC(=O)Cc4ccccc4)n3)ccc21,–,–,–,–,–
CC[n+]1ccc(/C=C/c2ccc(N(C)C)cc2)c2ccccc21,·,–,·,100,–
CC(=O)c1ccc(NC(=O)CSc2nc(C)cc(C)c2C(N)=O)cc1,·,–,·,–,–
CC(C(=O)Nc1ccc2c(c1)OCO2)N(c1ccc(Cl)cc1)S(C)(=O)=O (centres undefined),–,–,–,97,–
COc1ccccc1CN1C[C@@H]2C[C@@H](C3=Cc4cc(Cl)ccc4OC3)N3CCC[C@@]23C1=O,·,–,·,–,–
CCC(=O)NC(c1cccs1)c1cc([N+](=O)[O-])c2cccnc2c1O (centres undefined),–,–,3.0,–,–
Clc1ccc(SCCCCN2CCOCC2)cc1,–,–,–,96.7,–
O=C(N/N=C/c1ccc2c(c1)OCO2)c1ccc2ccccc2n1,·,–,·,78,–
CCCC(=O)NC(=S)Nc1cccc(NC(=O)c2ccccc2)c1,·,–,·,–,–
O=[N+]([O-])c1ccc(Cl)cc1N1CCCC1,·,–,·,–,–
CN1CCN(NC(=S)Nc2ccc(OC(F)F)cc2)CC1,·,–,·,–,–
Brc1cc2c(cc1/C=N/Nc1nc(N3CCCCC3)nc(N3CCCCC3)n1)OCO2,·,–,·,67,–
O=C(CNCC1CCCCC1)Nc1cccc(S(=O)(=O)N2CCOCC2)c1,·,–,·,79,–
CCOC(=O)c1ccc(N=c2sc(C(=O)OC)cc(=O)n2-c2ccc(C(=O)OCC)cc2)cc1,–,–,3.3,100,–
O=C1N=C(N2CCN(c3ccccc3)CC2)S/C1=C\c1cn[nH]c1-c1ccccc1,–,–,–,52,–
Cc1nn(CCOc2cccc(Br)c2)c(C)c1[N+](=O)[O-],·,–,·,–,–
SMILES,HCT116 PTEN-null,Dynein cargo inh,HCT116 bCat-KO,Lmaj promast,Autophagy HCS
CC(C)C(C)NC(=O)COc1ccc(OCc2ccccc2)cc1 (centres undefined),·,–,·,–,–
CCOC(=O)c1ccc(NC(=S)Nc2cccc(C)n2)cc1,–,–,–,57,–
O=C(Nc1nc(-c2ccccn2)cs1)C1CC1,–,–,–,86,·
CC[n+]1ccc(C[n+]2ccccc2)c2ccccc21,–,–,–,–,–
COc1ccc(O)c(CN2CCN(CCc3ccccc3)C(CCO)C2)c1 (centres undefined),·,–,·,77,–
O=C(Nc1cnn(Cc2ccc(F)cc2)c1)C(c1ccccc1)c1ccccc1,–,–,–,51,–
Fc1ccc(NC(=S)N2CCn3cccc3C2c2cccnc2)cc1 (centres undefined),·,–,·,91.1,–
Cc1ccc(S(=O)(=O)N(CC(=O)NCCSCc2ccco2)c2ccc(F)cc2)cc1,·,–,·,–,–
O=C(NNC(=O)c1cc(-c2ccc(Cl)cc2Cl)nc2ccccc12)Nc1ccccc1,–,–,–,69.5,–
CN=c1scc(C)n1/N=C/c1ccc(O)cc1O,–,–,–,58.2,–
O=C(/C=C/c1ccc(Cl)cc1Cl)NCCN1CCOCC1,–,–,–,71.0,–
CCOC(=O)N1CCC(n2c(=S)[nH]c3cc(OC)c(OC)cc3c2=O)CC1,–,–,–,–,–
CC(=O)N1CCN(C(=O)CCC(=O)O)CC1,·,–,·,·,·
